The record followed here is ChEMBL document CHEMBL1123623, “Synthesis of some [N-(2-haloalkyl)amino]tetralin derivatives as potential irreversible labels for bovine anterior pituitary D2 dopamine receptors” (J Med Chem, 1987).

In assay [1] the target is T1, D(2) dopamine receptor (Bos taurus, UniProt P20288). The experiment in a line: Ability to displace [3H]spiperone binding from anterior pituitary Dopamine receptor D2 in the absence of GTP; NA means inactive. The essentials: (§1)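 Bovine anterior pituitary membranes; displacement of [3H]spiperone (ca. 500 pM) with no GTP added. Specific binding defined with 3.3 μM (+)-butaclamol; buffer with 0.1% ascorbic acid in place of dithiothreitol. Triplicate points; IC50 corrected for [3H]spiperone concentration, plus pseudo Hill coefficient. Mean ± SEM (n ≥ 3) or mean ± range (n = 2).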

The target of assay [2] is T1, D(2) dopamine receptor. The assay can be described thus: Ability to displace [3H]spiperone binding from anterior pituitary Dopamine receptor D2 in the presence of 100 uM GTP. An outline of the steps:
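[3H]spiperone (ca. 500 pM) displacement in bovine anterior pituitary membranes in the presence of 100 μM GTP. Nonspecific binding set with 3.3 μM (+)-butaclamol; 0.1% ascorbic acid replaced dithiothreitol. Points in triplicate; IC50 corrected for radioligand concentration, with pseudo Hill coefficient. Mean ± SEM (n ≥ 3) or mean ± range (n = 2).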

Assay [3] deals with T1, D(2) dopamine receptor. The experiment in a line: Ability to displace [3H]spiperone binding from anterior pituitary Dopamine receptor D2 in the absence of GTP. An outline of the steps:
as §1

T1 sequence (P20288 whole entry): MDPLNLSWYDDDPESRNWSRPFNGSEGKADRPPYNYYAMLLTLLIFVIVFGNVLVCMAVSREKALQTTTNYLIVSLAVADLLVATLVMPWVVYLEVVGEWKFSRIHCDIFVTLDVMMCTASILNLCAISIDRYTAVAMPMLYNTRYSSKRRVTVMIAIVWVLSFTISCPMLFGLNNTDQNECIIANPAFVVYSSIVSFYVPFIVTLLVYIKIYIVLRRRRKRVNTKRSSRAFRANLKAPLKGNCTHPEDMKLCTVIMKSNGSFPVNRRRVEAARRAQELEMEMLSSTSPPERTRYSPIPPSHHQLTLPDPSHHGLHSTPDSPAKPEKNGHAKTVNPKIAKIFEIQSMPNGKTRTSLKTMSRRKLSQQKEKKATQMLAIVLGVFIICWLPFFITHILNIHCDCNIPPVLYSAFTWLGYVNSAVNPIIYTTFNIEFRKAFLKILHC

In general, IC50 refers to the midpoint of a concentration-inhibition curve. As for `O=C(CCl)NC1CCc2cc(O)c(O)cc2C1` (stereo not given), at D(2) dopamine receptor [1], the concentration for half-maximal inhibition (IC50) result was “Not Active”.
Consider `CCCN(CCCl)C1CCc2cc(O)c(O)cc2C1` (stereo not given), for which the IC50 on D(2) dopamine receptor [2] came to 260 nM; at D(2) dopamine receptor [3], 76 nM.
At D(2) dopamine receptor [3], `CN(CCCl)C1CCc2cc(O)ccc2C1` (stereo not given) returned an IC50 of 2970 nM.
For `COc1cc2c(cc1OC)CC(NCCCl)CC2.Cl` (stereo not given), at D(2) dopamine receptor [1], the IC50 result was “Not Active”.
`CCCN(CCBr)C1CCc2cc(O)c(O)cc2C1` (stereo not given): the values for the IC50 on D(2) dopamine receptor [2] and at D(2) dopamine receptor [3] were greater than 100000 nM and 1970 nM, respectively.
Take `CCCN(CCCl)C1CCc2cc(OC)c(OC)cc2C1.Cl` (stereo not given): the half-maximal inhibitory concentration (IC50) entry at D(2) dopamine receptor [1] is recorded as “Not Active”.
For `Oc1cc2c(cc1O)CC(NCCBr)CC2` (stereo not given), the figures for the IC50 on D(2) dopamine receptor [2] and at D(2) dopamine receptor [3] were 420 nM and 170 nM, respectively.
Take `COc1cc2c(cc1OC)CC(NCCO)CC2.Cl` (stereo not given): on D(2) dopamine receptor [1], the IC50 result is “Not Active”.
Regarding `CN(CCCl)C1CCc2c(ccc(O)c2O)C1` (stereo not given), the IC50 is greater than 100000 nM on D(2) dopamine receptor [2] and 32200 nM at D(2) dopamine receptor [3].
The corresponding values for `Oc1cc2c(cc1O)CC(NCCCl)CC2` (stereo not given) are greater than 100000 nM and 300 nM.
Take `CN(CCCl)C1CCc2cc(O)c(O)cc2C1` (stereo not given): the IC50 on D(2) dopamine receptor [2] was found to be 3720 nM; at D(2) dopamine receptor [3], 1820 nM.
As to `Br.CCCN(CC(C)Br)C1CCc2cc(O)c(O)cc2C1` (stereo not given), at D(2) dopamine receptor [1], the IC50 result is “Not Active”.
As to `CCCN(CCO)C1CCc2cc(O)c(O)cc2C1` (stereo not given), the IC50 on D(2) dopamine receptor [2] is 2420 nM; at D(2) dopamine receptor [3] it was 420 nM.
For `CC(Br)CNC1CCc2cc(O)c(O)cc2C1` (stereo not given) the same measures were 1010 nM and 300 nM.
Regarding `CCCN(CCO)C1CCc2cc(OC)c(OC)cc2C1` (stereo not given), the IC50 entry on D(2) dopamine receptor [1] is “Not Active”.
On the same count and under the same terms, the same measure for `COc1cc2c(cc1OC)CC(NC(=O)CCl)CC2` (stereo not given): “Not Active”; for `CCCN(C(=O)CCl)C1CCc2cc(OC)c(OC)cc2C1` (stereo not given): “Not Active”.
